From ChEMBL document CHEMBL4152188, “Design, synthesis and biological evaluation of C(4) substituted monobactams as antibacterial agents against multidrug-resistant Gram-negative bacteria” (Eur J Med Chem, 2018)
Values after ≈ are worked out from the molar mass of the structure shown.

How the values were obtained:
Format in all cases: functional
Escherichia coli [1] = assay: Antibacterial activity against extended-spectrum beta-lactamase producing Escherichia coli isolate 212648 after 18 hrs by CLSI broth microdilution method; conditions: isolate 212648, 18 h
Escherichia coli [2] = assay: Selectivity index, ratio of MIC for against extended-spectrum beta-lactamase producing Escherichia coli isolate 208687 to MIC for extended-spectrum beta-lactamase producing Escherichia coli isolate 208687 in presence of BPL
Escherichia coli [3] = assay: Antibacterial activity against Escherichia coli isolate 210737 after 18 hrs by CLSI broth microdilution method; conditions: isolate 210737, 18 h
Escherichia coli [4] = assay: Antibacterial activity against extended-spectrum beta-lactamase producing Escherichia coli isolate 208687 after 18 hrs by CLSI broth microdilution method; conditions: isolate 208687, 18 h
Escherichia coli [5] = assay: Antibacterial activity against extended-spectrum beta-lactamase producing Escherichia coli isolate 208687 after 18 hrs in presence of BPL by CLSI broth microdilution method; conditions: isolate 208687, 18 h
Method in brief: (§1)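 CLSI broth microdilution against clinical isolates (ESBL E. coli, KPC-2 MDR K. pneumoniae, IMP-4 MDR P. aeruginosa; five per species). Iron limitation: Mueller-Hinton broth supplemented with 16 mg/liter 2,2'-bipyridyl to complex iron and induce iron uptake systems. Read-out: MIC.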

Escherichia coli [6] = assay: Antibacterial activity against Escherichia coli isolate 210737 after 18 hrs in presence of BPL by CLSI broth microdilution method; conditions: isolate 210737, 18 h; method in brief: as §1
Escherichia coli [7] = assay: Selectivity index, ratio of MIC for against Escherichia coli isolate 210737 to MIC for Escherichia coli isolate 210737 in presence of BPL
Escherichia coli [8] = assay: Antibacterial activity against extended-spectrum beta-lactamase producing Escherichia coli isolate 212648 after 18 hrs in presence of BPL by CLSI broth microdilution method; conditions: isolate 212648, 18 h; method in brief: as §1
Escherichia coli [9] = assay: Selectivity index, ratio of MIC for against extended-spectrum beta-lactamase producing Escherichia coli isolate 212648 to MIC for extended-spectrum beta-lactamase producing Escherichia coli isolate 212648 in presence of BPL
Escherichia coli [10] = assay: Antibacterial activity against extended-spectrum beta-lactamase producing Escherichia coli isolate 209285 after 18 hrs by CLSI broth microdilution method; conditions: isolate 209285, 18 h
Escherichia coli [11] = assay: Antibacterial activity against extended-spectrum beta-lactamase producing Escherichia coli isolate 209285 after 18 hrs in presence of BPL by CLSI broth microdilution method; conditions: isolate 209285, 18 h; method in brief: as §1
Escherichia coli [12] = assay: Selectivity index, ratio of MIC for against extended-spectrum beta-lactamase producing Escherichia coli isolate 209285 to MIC for extended-spectrum beta-lactamase producing Escherichia coli isolate 209285 in presence of BPL
Escherichia coli [13] = assay: Antibacterial activity against extended-spectrum beta-lactamase producing Escherichia coli isolate 106342 after 18 hrs by CLSI broth microdilution method; conditions: isolate 106342, 18 h
Escherichia coli [14] = assay: Antibacterial activity against extended-spectrum beta-lactamase producing Escherichia coli isolate 106342 after 18 hrs in presence of BPL by CLSI broth microdilution method; conditions: isolate 106342, 18 h; method in brief: as §1
Escherichia coli [15] = assay: Selectivity index, ratio of MIC for against extended-spectrum beta-lactamase producing Escherichia coli isolate 106342 to MIC for extended-spectrum beta-lactamase producing Escherichia coli isolate 106342 in presence of BPL
Klebsiella pneumoniae [16] = assay: Antibacterial activity against KPC-2 producing Klebsiella pneumoniae isolate 212423 after 18 hrs by CLSI broth microdilution method; conditions: isolate 212423, 18 h
Klebsiella pneumoniae [17] = assay: Antibacterial activity against KPC-2 producing Klebsiella pneumoniae isolate 212423 after 18 hrs in presence of BPL by CLSI broth microdilution method; conditions: isolate 212423, 18 h; method in brief: as §1
Klebsiella pneumoniae [18] = assay: Selectivity index, ratio of MIC for against KPC-2 producing Klebsiella pneumoniae isolate 212423 to MIC for against KPC-2 producing Klebsiella pneumoniae isolate 212423 in presence of BPL
Klebsiella pneumoniae [19] = assay: Antibacterial activity against KPC-2 producing Klebsiella pneumoniae isolate 209632 after 18 hrs by CLSI broth microdilution method; conditions: isolate 209632, 18 h
Klebsiella pneumoniae [20] = assay: Antibacterial activity against KPC-2 producing Klebsiella pneumoniae isolate 209632 after 18 hrs in presence of BPL by CLSI broth microdilution method; conditions: isolate 209632, 18 h; method in brief: as §1
Klebsiella pneumoniae [21] = assay: Selectivity index, ratio of MIC for against KPC-2 producing Klebsiella pneumoniae isolate 209632 to MIC for against KPC-2 producing Klebsiella pneumoniae isolate 209632 in presence of BPL
Klebsiella pneumoniae [22] = assay: Antibacterial activity against KPC-2 producing Klebsiella pneumoniae isolate 209735 after 18 hrs by CLSI broth microdilution method; conditions: isolate 209735, 18 h
Klebsiella pneumoniae [23] = assay: Antibacterial activity against KPC-2 producing Klebsiella pneumoniae isolate 209735 after 18 hrs in presence of BPL by CLSI broth microdilution method; conditions: isolate 209735, 18 h; method in brief: as §1
Klebsiella pneumoniae [24] = assay: Selectivity index, ratio of MIC for against KPC-2 producing Klebsiella pneumoniae isolate 209735 to MIC for against KPC-2 producing Klebsiella pneumoniae isolate 209735 in presence of BPL
Klebsiella pneumoniae [25] = assay: Antibacterial activity against KPC-2 producing Klebsiella pneumoniae isolate 212232 after 18 hrs by CLSI broth microdilution method; conditions: isolate 212232, 18 h
Klebsiella pneumoniae [26] = assay: Antibacterial activity against KPC-2 producing Klebsiella pneumoniae isolate 212232 after 18 hrs in presence of BPL by CLSI broth microdilution method; conditions: isolate 212232, 18 h; method in brief: as §1
Klebsiella pneumoniae [27] = assay: Selectivity index, ratio of MIC for against KPC-2 producing Klebsiella pneumoniae isolate 212232 to MIC for against KPC-2 producing Klebsiella pneumoniae isolate 212232 in presence of BPL
Klebsiella pneumoniae [28] = assay: Antibacterial activity against KPC-2 producing Klebsiella pneumoniae isolate 212229 after 18 hrs by CLSI broth microdilution method; conditions: isolate 212229, 18 h
Klebsiella pneumoniae [29] = assay: Antibacterial activity against KPC-2 producing Klebsiella pneumoniae isolate 212229 after 18 hrs in presence of BPL by CLSI broth microdilution method; conditions: isolate 212229, 18 h; method in brief: as §1
Klebsiella pneumoniae [30] = assay: Selectivity index, ratio of MIC for against KPC-2 producing Klebsiella pneumoniae isolate 212229 to MIC for against KPC-2 producing Klebsiella pneumoniae isolate 212229 in presence of BPL
Pseudomonas aeruginosa [31] = assay: Antibacterial activity against IMP-4 producing Pseudomonas aeruginosa isolate 212886 after 18 hrs by CLSI broth microdilution method; conditions: isolate 212886, 18 h
Pseudomonas aeruginosa [32] = assay: Antibacterial activity against IMP-4 producing Pseudomonas aeruginosa isolate 212886 after 18 hrs in presence of BPL by CLSI broth microdilution method; conditions: isolate 212886, 18 h; method in brief: as §1
Pseudomonas aeruginosa [33] = assay: Selectivity index, ratio of MIC for against IMP-4 producing Pseudomonas aeruginosa isolate 212886 to MIC for against IMP-4 producing Pseudomonas aeruginosa isolate 212886 in presence of BPL
Pseudomonas aeruginosa [34] = assay: Antibacterial activity against IMP-4 producing Pseudomonas aeruginosa isolate 209471 after 18 hrs by CLSI broth microdilution method; conditions: isolate 209471, 18 h
Pseudomonas aeruginosa [35] = assay: Antibacterial activity against IMP-4 producing Pseudomonas aeruginosa isolate 209471 after 18 hrs in presence of BPL by CLSI broth microdilution method; conditions: isolate 209471, 18 h; method in brief: as §1
Pseudomonas aeruginosa [36] = assay: Selectivity index, ratio of MIC for against IMP-4 producing Pseudomonas aeruginosa isolate 209471 to MIC for against IMP-4 producing Pseudomonas aeruginosa isolate 209471 in presence of BPL
Pseudomonas aeruginosa [37] = assay: Antibacterial activity against IMP-4 producing Pseudomonas aeruginosa isolate 208247 after 18 hrs by CLSI broth microdilution method; conditions: isolate 208247, 18 h
Pseudomonas aeruginosa [38] = assay: Antibacterial activity against IMP-4 producing Pseudomonas aeruginosa isolate 208247 after 18 hrs in presence of BPL by CLSI broth microdilution method; conditions: isolate 208247, 18 h; method in brief: as §1
Pseudomonas aeruginosa [39] = assay: Selectivity index, ratio of MIC for against IMP-4 producing Pseudomonas aeruginosa isolate 208247 to MIC for against IMP-4 producing Pseudomonas aeruginosa isolate 208247 in presence of BPL
Pseudomonas aeruginosa [40] = assay: Antibacterial activity against IMP-4 producing Pseudomonas aeruginosa isolate 209321 after 18 hrs by CLSI broth microdilution method; conditions: isolate 209321, 18 h
Pseudomonas aeruginosa [41] = assay: Antibacterial activity against IMP-4 producing Pseudomonas aeruginosa isolate 209321 after 18 hrs in presence of BPL by CLSI broth microdilution method; conditions: isolate 209321, 18 h; method in brief: as §1
Pseudomonas aeruginosa [42] = assay: Selectivity index, ratio of MIC for against IMP-4 producing Pseudomonas aeruginosa isolate 209321 to MIC for against IMP-4 producing Pseudomonas aeruginosa isolate 209321 in presence of BPL
Pseudomonas aeruginosa [43] = assay: Antibacterial activity against IMP-4 producing Pseudomonas aeruginosa isolate 207272 after 18 hrs by CLSI broth microdilution method; conditions: isolate 207272, 18 h
Pseudomonas aeruginosa [44] = assay: Antibacterial activity against IMP-4 producing Pseudomonas aeruginosa isolate 207272 after 18 hrs in presence of BPL by CLSI broth microdilution method; conditions: isolate 207272, 18 h; method in brief: as §1
Pseudomonas aeruginosa [45] = assay: Selectivity index, ratio of MIC for against IMP-4 producing Pseudomonas aeruginosa isolate 207272 to MIC for against IMP-4 producing Pseudomonas aeruginosa isolate 207272 in presence of BPL

- MIC (Escherichia coli [1]): 2 µg/mL (≈ 3.59 µM)
- MIC (Escherichia coli [3]): 4 µg/mL (≈ 7.19 µM)
- MIC (Escherichia coli [4]): 1 µg/mL (≈ 1.8 µM)
- MIC (Escherichia coli [5]): 0.5 µg/mL
- MIC (Escherichia coli [6]): 0.5 µg/mL
- MIC (Escherichia coli [8]): 1 µg/mL
- MIC (Escherichia coli [10]): 4 µg/mL (≈ 7.19 µM)
- MIC (Escherichia coli [11]): 2 µg/mL
- MIC (Escherichia coli [13]): 2 µg/mL (≈ 3.59 µM)
- MIC (Escherichia coli [14]): 1 µg/mL
- MIC (Klebsiella pneumoniae [16]): > 64 µg/mL
- MIC (Klebsiella pneumoniae [17]): 8 µg/mL
- MIC (Klebsiella pneumoniae [19]): > 64 µg/mL
- MIC (Klebsiella pneumoniae [20]): 16 µg/mL
- MIC (Klebsiella pneumoniae [22]): > 64 µg/mL
- MIC (Klebsiella pneumoniae [23]): 8 µg/mL
- MIC (Klebsiella pneumoniae [25]): 8 µg/mL (≈ 14.4 µM)
- MIC (Klebsiella pneumoniae [26]): 4 µg/mL
- MIC (Klebsiella pneumoniae [28]): 32 µg/mL (≈ 57.5 µM)
- MIC (Klebsiella pneumoniae [29]): 8 µg/mL
- MIC (Pseudomonas aeruginosa [31]): 16 µg/mL (≈ 28.7 µM)
- MIC (Pseudomonas aeruginosa [32]): 16 µg/mL
- MIC (Pseudomonas aeruginosa [34]): 32 µg/mL (≈ 57.5 µM)
- MIC (Pseudomonas aeruginosa [35]): 32 µg/mL
- MIC (Pseudomonas aeruginosa [37]): 16 µg/mL (≈ 28.7 µM)
- MIC (Pseudomonas aeruginosa [38]): 16 µg/mL
- MIC (Pseudomonas aeruginosa [40]): 32 µg/mL (≈ 57.5 µM)
- MIC (Pseudomonas aeruginosa [41]): 16 µg/mL
- MIC (Pseudomonas aeruginosa [43]): 32 µg/mL (≈ 57.5 µM)
- MIC (Pseudomonas aeruginosa [44]): 32 µg/mL
Compound: CC(C)C(O/N=C(\C(=O)NC1C(=O)N(S(=O)(=O)O)C12CCC2)c1csc(N)n1)c1cc(=O)c(O)cn1O (stereo not given)
- Selectivity Index (Escherichia coli [2]): 2
- Selectivity Index (Escherichia coli [7]): 8
- Selectivity Index (Escherichia coli [9]): 2
- Selectivity Index (Escherichia coli [12]): 2
- Selectivity Index (Escherichia coli [15]): 2
- Selectivity Index (Klebsiella pneumoniae [18]): >8
- Selectivity Index (Klebsiella pneumoniae [21]): >4
- Selectivity Index (Klebsiella pneumoniae [24]): >8
- Selectivity Index (Klebsiella pneumoniae [27]): 2
- Selectivity Index (Klebsiella pneumoniae [30]): 4
- Selectivity Index (Pseudomonas aeruginosa [33]): 1
- Selectivity Index (Pseudomonas aeruginosa [36]): 1
- Selectivity Index (Pseudomonas aeruginosa [39]): 1
- Selectivity Index (Pseudomonas aeruginosa [42]): 2
- Selectivity Index (Pseudomonas aeruginosa [45]): 1
